Assay results taken from ChEMBL document CHEMBL4145623, “Abietane Diterpenoids from the Roots of Clerodendrum trichotomum and Their Nitric Oxide Inhibitory Activities” (J Nat Prod, 2018).
Counter-ions that a name gives are not always drawn.

Key:
[1] = test system: RAW264.7; test: Antiinflammatory activity against mouse RAW264.7 cells assessed as inhibition of LPS-induced NO production pretreated for 30 mins followed by LPS stimulation measured after 24 hrs by Griess reagent based assay; format: functional, cell-based
How it was run: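 Supernatant mixed 1:1 with Griess reagent for 10 min, absorbance read at 540 nm. DMSO final ≤0.1%. Aminoguanidine hydrochloride served as positive control. Run in triplicate; IC50 given as mean ± SD (n = 3).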

[2] = Cytotoxicity against mouse RAW264.7 cells assessed as cell survival at 25 uM; format: cell-based; settings: read-out: Survival

Compound | IC50 [1] [µM] | viability at 25 µM [2] [%]
COC(=O)C1=C(C)C2=CC(=O)c3c(O)c4c(c(O)c3[C@@]2(C)CC1)O[C@@H](C)C4 | > 50 | 
CC1=C(C)[C@H](O)C[C@@]2(C)C1=CC(=O)c1c(O)c3c(c(O)c12)O[C@@H](C)C3 |  | < 15
C=C1C2=CC(=O)c3c(O)c4c(c(O)c3[C@@]2(C)CC[C@@]1(C)O)OC(C)C4 (some centres undefined) | > 50 | 
COC1=C2C(C)(C)CCC[C@]2(C)c2c(O)c3c(c(O)c2C1=O)C[C@H](CO)O3 | 35.6 | 
CC1=C(CO)CC[C@@]2(C)C1=CC(=O)c1c(O)c3c(c(O)c12)O[C@@H](C)C3 |  | < 15
C[C@H]1Cc2c(O)c3c(c(O)c2O1)[C@@]1(C)CC[C@]2(C)O[C@]2(C)C1=CC3=O | > 50 | 
COC1=C2C(C)(C)C(=O)CC[C@]2(C)c2c(c(O)c3cc(C)oc3c2O)C1=O | 31.1 | 
Cc1cc2c(O)c3c(c(O)c2o1)[C@@]1(C)CCC(=O)C(C)(C)C1=C(O)C3=O | > 50 | 
CC1=C(CO)C(=O)C[C@@]2(C)C1=CC(=O)c1c(O)c3c(c(O)c12)O[C@@H](C)C3 |  | < 15
CC1=C(C)C2=CC(=O)c3c(O)c4c(c(O)c3[C@@]2(C)CC1=O)O[C@@H](C)[C@@H]4O | 38.6 | 
CC1=C(C)C2=CC(=O)c3c(O)c4c(c(O)c3[C@@]2(C)CC1)O[C@@H](C)[C@@H]4O | > 50 | 
CC(C)c1cc2c(c(O)c1O)[C@@]1(C)CCCC(C)(C)[C@@H]1[C@@H](O)C2=O [6-ALPHA-HYDROXYDEMETHYL-CRYPTOJAPONOL] | 9.4 | 
C[C@H]1Cc2c(O)c3c(c(O)c2O1)[C@@]1(C)CCC2=C(COC2=O)C1=CC3=O | 28.9 | 
CC1=C(C)[C@H](O)C[C@@]2(C)C1=CC(=O)c1c2c(O)c2oc(C)cc2c1O |  | < 15
COC1=C2C(C)(C)CCC[C@]2(C)c2c(O)c3c(c(O)c2C1=O)C[C@H](C)O3 | > 50 | 
COC1=C2C(C)(C)CCC[C@]2(C)c2c(c(O)c3cc(CO)oc3c2O)C1=O | 16.1 | 
Cc1cc2c(O)c3c(c(O)c2o1)[C@@]1(C)CCC(=O)C(C)(C)[C@@H]1CC3=O | 6 | 
COC1=C2C(C)(C)C(=O)CC[C@]2(C)c2c(O)c3c(c(O)c2C1=O)C[C@H](C)O3 | > 50 | 
CC1=C(C=O)CC[C@@]2(C)C1=CC(=O)c1c(O)c3c(c(O)c12)O[C@@H](C)C3 |  | < 15
CC(C)c1cc2c(c(O)c1O[C@@H]1O[C@H](CO)[C@@H](O)[C@H](O)[C@H]1O)[C@@]1(C)CC[C@H](O[C@@H]3O[C@H](CO)[C@@H](O)[C@H](O)[C@H]3O)C(C)(C)[C@@H]1CC2 | > 50 | 
CC1=C(C)C2=CC(=O)C3=C(C(=O)c4oc(C)cc4C3=O)[C@@]2(C)CC1 |  | < 15
CC(C)c1cc2c(c(O)c1O[C@@H]1O[C@H](CO)[C@@H](O)[C@H](O)[C@H]1O)[C@@]1(C)CCC[C@](C)(C(=O)O[C@@H]3O[C@H](CO)[C@@H](O)[C@H](O)[C@H]3O)[C@@H]1CC2 | > 50 | 

Compound | IC50 [1] [µM] | viability at 25 µM [2] [%]
C[C@H]1Cc2c(O)c3c(c(O)c2O1)[C@@]1(C)CCC(=O)C(C)(C)C1=C(O)C3=O [TEUVINCENONE A] | > 50 | 
CC1=C(CO)C2=CC(=O)c3c(c(O)c4oc(C)cc4c3O)[C@@]2(C)CC1=O | > 50 | 
C[C@H]1Cc2c(O)c3c(c(O)c2O1)[C@@]1(C)CC[C@H](O)C(C)(C)[C@@H]1CC3=O |  | < 15
CC1=C(C)C2=CC(=O)c3c(c(O)c4oc(C)cc4c3O)[C@@]2(C)CC1 |  | < 15
CC(CO)c1cc2c(c(O)c1O[C@@H]1O[C@H](CO)[C@@H](O)[C@H](O)[C@H]1O)[C@@]1(C)CC[C@H](O)C(C)(C)[C@@H]1CC2 (some centres undefined) | > 50 | 
C[C@H]1Cc2c(O)c3c(c(O)c2O1)[C@@]1(C)CCC(=O)C(C)(C)[C@@H]1CC3=O | > 50 | 
CC(C)c1cc2c(c(O)c1O)[C@@]1(C)CCCC(C)(C)[C@@H]1CC2=O [DEMETHYLCRYPTOJAPONOL] | 15.5 | 
CC1=C(C)[C@@H](O)C[C@@]2(C)C1=CC(=O)c1c(O)c3c(c(O)c12)O[C@@H](C)C3 | 6.5 | 
CC1(C)CCC[C@@]2(C)C1=C(O)C(=O)c1c(O)c3c(c(O)c12)O[C@@H](CO)C3 [VILLOSIN C] | 15.5 | 
CC1(C)CCC[C@@]2(C)C1=CC(=O)c1c(O)c3c(c(O)c12)O[C@@H](CO)C3 |  | < 15
C[C@@H](CO)c1cc2c(c(O)c1O)[C@@]1(C)CCCC(C)(C)[C@@H]1CC2=O | > 50 | 
C[C@@]12C[C@@H]1CC[C@]1(C)c3c(O)c4c(c(O)c3C(=O)C[C@@H]21)C[C@H](CO)O4 | > 50 | 
CC1=C(C)[C@@H](O)C[C@@]2(C)C1=CC(=O)c1c2c(O)c2oc(C)cc2c1O | > 50 | 
CC1(C)CCC[C@]2(C)c3c(O)c4c(c(O)c3C(=O)C[C@@H]12)C[C@H](CO)O4 | > 50 | 
N=C(N)NN [PIMAGEDINE HYDROCHLORIDE] | 26.2 | 
C=C1C(C)=CC[C@]2(C)c3c(cc(CC(C)O)c(O[C@@H]4O[C@H](CO)[C@@H](O)[C@H](O)[C@H]4O)c3O)C(=O)C[C@@H]12 (some centres undefined) | > 50 | 
CC1=C(C)C2=CC(=O)c3c(O)c4c(c(O)c3[C@@]2(C)CC1)O[C@@H](C)C4 |  | < 15
CC(O)Cc1cc2c(c(O)c1O)[C@@]1(C)CCCC(C)(C)[C@@H]1CC2=O (some centres undefined) | > 50 | 
CC1=C(C)C2=CC(=O)[C@@]34O[C@@]3(C(=O)c3oc(C)cc3C4=O)[C@@]2(C)CC1 | 10.6 | 
CC1=C(C)C2=CC(=O)c3c(c(O)c4oc(C)cc4c3O)[C@@]2(C)CC1=O | > 50 | 
CC1=C(C)C2=CC(=O)C3=C(C(=O)[C@]4(Oc5c([C@H](C)CO)cc6c(c5O4)[C@]4(C)CCCC(C)(C)[C@H]4CC6=O)[C@@]4(O)C[C@H](C)O[C@]34O)[C@]2(C)CC1 | 5.6 | 
CC1=C(C)C2=CC(=O)c3c(O)c4c(c(O)c3[C@@]2(C)CC1=O)O[C@@H](C)C4 | 31.4 | 
